ChEMBL document CHEMBL4680226, “Design, synthesis, and evaluation of N-phenyl-4-(2-phenylsulfonamido)-benzamides as microtubule-targeting agents in drug-resistant cancer cells, displaying HDAC inhibitory response” (Eur J Med Chem, 2020)
Calls of active or inactive are those of the source. The calls are words filed in the database; no cut-off is given here.

Tests used:
KB = experiment: Antiproliferative activity against human KB cells incubated for 48 hrs by SRB assay; type: functional
Outline: (§1)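 KB parental and resistant sublines kept in RPMI 1640 with 5% FBS at 37 °C, 5% CO2. Cells plated, left overnight, then given graded compound concentrations for 48 h. A time-zero plate was fixed with 10% TCA at dosing. Cells were stained with 0.4% SRB in 1% acetic acid, unbound dye washed off, bound dye dissolved in 10 mM Tris base, and absorbance read at 515 nm.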

[1] = Antiproliferative activity against human KB-VIN cells incubated for 48 hrs by SRB assay; type: functional; details: KBVIN; outline: as §1
KB-VIN [2] = experiment: Cell cycle arrest in human KB-VIN cells assessed as increase in accumulation at sub-G1 phase at 0.01 to 0.1 uM measured after 24 hrs by propidium iodide staining based flow cytometry; type: functional; details: dose 0.01-0.1 µM
Outline: (§2)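 Cells seeded at 2.5×10^5 per well and exposed to DMSO or compound for the stated times. They were washed in PBS and fixed overnight in ice-cold 70% ethanol at −20 °C. Staining used propidium iodide 80 µg/mL with 0.1% Triton X-100 and RNase A 100 µg/mL in PBS. DNA content was read by FACScan flow cytometry.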

KB-VIN [3] = experiment: Induction of apoptosis in human KB-VIN cells assessed as increase in cleaved PARP expression at 0.1 uM measured after 24 hrs by Western blot analysis; type: functional, cell-based
Outline: (§3)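 Resistant KB cells attached overnight, then drug-treated at the stated concentrations and times (24 h or 48 h). Lysates were immunoblotted for cleaved PARP, caspase-3, -8 and -9, and γH2AX, with anti-mouse or anti-rabbit IgG secondaries.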

KB-VIN [4] = experiment: Induction of apoptosis in human KB-VIN cells assessed as increase in cleaved caspase-3 expression at 0.1 uM measured after 24 hrs by Western blot analysis; type: functional, cell-based; outline: as §3
KB-VIN [5] = experiment: Induction of apoptosis in human KB-VIN cells assessed as increase in cleaved caspase-8 expression at 0.1 uM measured after 24 hrs by Western blot analysis; type: functional, cell-based; outline: as §3
KB-VIN [6] = experiment: Induction of apoptosis in human KB-VIN cells assessed as increase in cleaved caspase-9 expression at 0.1 uM measured after 24 hrs by Western blot analysis; type: functional, cell-based; outline: as §3
KB-VIN [7] = experiment: Induction of apoptosis in human KB-VIN cells assessed as increase in activated gammaH2AX expression at 0.1 uM measured after 24 hrs by Western blot analysis; type: functional, cell-based; outline: as §3
KB-VIN [8] = experiment: Cell cycle arrest in human KB-VIN cells assessed as increase in accumulation at sub-G1 phase at 0.1 uM measured after 48 hrs by propidium iodide staining based flow cytometry; type: functional; outline: as §2
KB-VIN [9] = experiment: Induction of apoptosis in human KB-VIN cells assessed as increase in cleaved PARP expression at 0.1 uM measured after 48 hrs by Western blot analysis; type: functional, cell-based; outline: as §3
KB-VIN [10] = experiment: Induction of apoptosis in human KB-VIN cells assessed as increase in cleaved caspase-3 expression at 0.1 uM measured after 48 hrs by Western blot analysis; type: functional, cell-based; outline: as §3
KB-VIN [11] = experiment: Induction of apoptosis in human KB-VIN cells assessed as increase in cleaved caspase-8 expression at 0.1 uM measured after 48 hrs by Western blot analysis; type: functional, cell-based; outline: as §3
KB-VIN [12] = experiment: Induction of apoptosis in human KB-VIN cells assessed as increase in cleaved caspase-9 expression at 0.1 uM measured after 48 hrs by Western blot analysis; type: functional, cell-based; outline: as §3
KB-VIN [13] = experiment: Induction of apoptosis in human KB-VIN cells assessed as increase in activated gammaH2AX expression at 0.1 uM measured after 48 hrs by Western blot analysis; type: functional, cell-based; outline: as §3
Tubulin (Homo sapiens) [14] = target: T1, Tubulin (Homo sapiens) (UniProt P68371+Q9H4B7+P0DPH7+P68366+Q13509+Q71U36+P04350+Q3ZCM7+P07437+P68363+Q9BQE3+Q6PEY2+Q13885+Q9BVA1+Q9BUF5); experiment: Induction of microtubule disruption in human KB-VIN cells at 1 uM measured after 24 hrs by DAPI staining based deconvolution fluorescence microscopic analysis; type: cell-based
Outline: (§4)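 Cells on glass coverslips treated 24 h, fixed in 4% paraformaldehyde for 15 min, and permeabilized with 0.5% Triton X-100. Blocked in PBS/2% BSA, stained with anti-beta-tubulin (1:250) and Alexa 488 anti-mouse (1:250), and mounted with DAPI. Imaged by wide-field deconvolution microscopy.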

Tubulin (Homo sapiens) [15] = target: T1, Tubulin (Homo sapiens); experiment: Induction of microtubule disruption in human KB7D cells at 1 uM measured after 24 hrs by DAPI staining based deconvolution fluorescence microscopic analysis; type: cell-based; outline: as §4
Tubulin (Homo sapiens) [16] = target: T1, Tubulin (Homo sapiens); experiment: Induction of microtubule disruption in human KB-VIN cells assessed as polymerized fraction at 0.01 uM measured after 16 hrs by SDS-PAGE analysis (reference value: 23.1 to 25.5%); type: cell-based
Outline: (§5)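 KB-Vin or KB-7D cells treated 16 h, then lysed 5 min at 37 °C in the dark in hypotonic buffer (1% NP-40, 1 mmol/L MgCl2, 2 mmol/L EGTA, 50 mmol/L Tris-HCl pH 6.8, protease inhibitors). Spun 13000 rpm, 10 min, room temperature. Soluble supernatant and resuspended polymerized pellet run on SDS-PAGE.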

Tubulin (Homo sapiens) [17] = target: T1, Tubulin (Homo sapiens); experiment: Induction of microtubule disruption in human KB-VIN cells assessed as polymerized fraction at 0.1 uM measured after 16 hrs by SDS-PAGE analysis (reference value: 23.1 to 25.5%); type: cell-based; outline: as §5
Tubulin (Homo sapiens) [18] = target: T1, Tubulin (Homo sapiens); experiment: Induction of microtubule disruption in human KB-VIN cells assessed as polymerized fraction at 1 uM measured after 16 hrs by SDS-PAGE analysis (reference value: 23.1 to 25.5%); type: cell-based; outline: as §5
Tubulin (Homo sapiens) [19] = target: T1, Tubulin (Homo sapiens); experiment: Induction of microtubule disruption in human KB7D cells assessed as polymerized fraction at 0.01 uM measured after 16 hrs by SDS-PAGE analysis (reference value: 26.4 to 29%); type: cell-based; outline: as §5
Tubulin (Homo sapiens) [20] = target: T1, Tubulin (Homo sapiens); experiment: Induction of microtubule disruption in human KB7D cells assessed as polymerized fraction at 0.1 uM measured after 16 hrs by SDS-PAGE analysis (reference value: 26.4 to 29%); type: cell-based; outline: as §5
Tubulin (Homo sapiens) [21] = target: T1, Tubulin (Homo sapiens); experiment: Induction of microtubule disruption in human KB7D cells assessed as polymerized fraction at 1 uM measured after 16 hrs by SDS-PAGE analysis (reference value: 26.4 to 29%); type: cell-based; outline: as §5
[22] = Antiproliferative activity against human KB7D cells incubated for 48 hrs by SRB assay; type: functional; outline: as §1
KB7D = experiment: Induction of apoptosis in human KB7D cells assessed as increase in activated gammaH2AX expression measured after 24 hrs by Western blot analysis; type: functional, cell-based; outline: as §3

Compound: COc1ccc(S(=O)(=O)Nc2ccccc2CCc2ccc(C(=O)NO)cc2)cc1
- GI50 (KB): > 10000 nM

Compound: COc1ccc(S(=O)(=O)Nc2ccc(CCc3ccc(C(=O)Nc4ccccc4N)cc3)cc2)cc1
- GI50 (KB): > 10000 nM

Compound: Nc1ccccc1NC(=O)c1ccc(CCc2ccccc2)cc1
- GI50 (KB): > 10000 nM

Compound: COc1ccc(S(=O)(=O)Nc2ccccc2CCc2ccc(C(=O)Nc3cccc(N)c3)cc2)cc1
- GI50 (KB): 697 nM

Compound: COc1ccc(S(=O)(=O)Nc2ccccc2CCc2ccc(C(=O)Nc3ccccc3N)cc2)cc1OC
- GI50 (KB): 888 nM

Compound: CC[C@]1(O)C[C@H]2CN(CCc3c([nH]c4ccccc34)[C@@](C(=O)OC)(c3cc4c(cc3OC)N(C=O)[C@H]3[C@@](O)(C(=O)OC)[C@H](OC(C)=O)[C@]5(CC)C=CCN6CC[C@]43[C@@H]65)C2)C1 [VINCRISTINE]
- GI50 (KB): 1.86 nM
- GI50 [1]: 219 nM
- Activity (KB-VIN [2]): Active
- Activity (KB-VIN [3]): Active
- Activity (KB-VIN [4]): Active
- Activity (KB-VIN [5]): Active
- Activity (KB-VIN [6]): Active
- Activity (KB-VIN [7]): Active
- Activity (KB-VIN [8]): Active
- Activity (KB-VIN [9]): Active
- Activity (KB-VIN [10]): Active
- Activity (KB-VIN [11]): Active
- Activity (KB-VIN [12]): Active
- Activity (KB-VIN [13]): Active
- Activity (Tubulin (Homo sapiens) [14]): Active
- Activity (Tubulin (Homo sapiens) [15]): Active
- Activity (Tubulin (Homo sapiens) [16]): 25.5%
- Activity (Tubulin (Homo sapiens) [17]): 28.8%
- Activity (Tubulin (Homo sapiens) [18]): 25.2%
- Activity (Tubulin (Homo sapiens) [19]): 30.4%
- Activity (Tubulin (Homo sapiens) [20]): 25.8%
- Activity (Tubulin (Homo sapiens) [21]): 29.1%

Compound: Nc1ccccc1NC(=O)c1ccc(CCc2ccccc2NS(=O)(=O)c2ccccc2)cc1
- GI50 (KB): 456 nM

Compound: COc1cc([C@@H]2c3cc4c(cc3[C@@H](O[C@@H]3O[C@@H]5CO[C@@H](C)O[C@H]5[C@H](O)[C@H]3O)[C@H]3COC(=O)[C@H]23)OCO4)cc(OC)c1O [ETOPOSIDE]
- GI50 (KB): 8390 nM
- GI50 [22]: 98600 nM
- Activity (KB7D): Active

Compound: COc1ccc(S(=O)(=O)Nc2ccccc2/C=C/c2ccc(C(=O)Nc3ccccc3N)cc2)cc1
- GI50 (KB): 660 nM

Compound: Nc1ccccc1NC(=O)c1ccc(CCc2ccccc2NS(=O)(=O)c2ccc(F)cc2)cc1
- GI50 (KB): 884 nM

Compound: COc1ccc(S(=O)(=O)Nc2ccccc2CCc2ccc(C(=O)Nc3ccccc3O)cc2)cc1
- GI50 (KB): 472 nM

Compound: COc1ccc(S(=O)(=O)Nc2ccccc2CCc2ccc(C(=O)Nc3ccc(N)cc3)cc2)cc1
- GI50 (KB): 286 nM
